What was measured:
Homo sapiens [1] = species on record: Homo sapiens; test: Sweet character at a concentration of 252 ppm (mean value); type: functional
How it was run: (§1)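 Trained human sensory panel (Swartz method) tasted dilute aqueous solutions of the compounds, which had to be ≥95 weight percent pure and free of mutagenicity and toxicity. Taste character is reported as the mean value with 2S_m limits. Data deviating excessively at the 95% confidence level were rejected by the t-value method.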

Homo sapiens [2] = species on record: Homo sapiens; test: Sour character at a concentration of 252 ppm (mean value); type: functional; how it was run: as §1
Homo sapiens [3] = species on record: Homo sapiens; test: Percentage of judgments reporting an aftertaste at a concentration of 252 ppm and character thereof; type: functional
How it was run: (§2)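 Trained judges tasted aqueous solutions of the compounds, which had to be ≥95 weight percent pure and to have passed mutagenicity and single oral dose toxicity screening. The value is the percentage of panel judgments reporting an aftertaste. Where given, its character is recorded as sweet, bitter or bitter-sweet.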

Homo sapiens [4] = species on record: Homo sapiens; test: Intensity calculated on a weight basis relative to an 85500 ppm sucrose solution at a concentration of 252 ppm (mean value); type: functional
How it was run: (§3)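 Trained human panel tasted aqueous solutions of purity-checked (≥95 weight percent) compounds cleared for mutagenicity and mouse oral toxicity. Weight-basis intensity I_w = perceived intensity × (85500 ppm sucrose / compound concentration in ppm). The mean is reported with 2S_m limits; data deviating excessively at 95% confidence were rejected by the t-value method.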

Homo sapiens [5] = species on record: Homo sapiens; test: Experimentally determined perceived intensity of compound at a concentration of 252 ppm (mean value); type: functional
How it was run: (§4)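 Trained human sensory panel of judges tasted aqueous solutions of the compound. Samples had to be ≥95 weight % pure (HPLC, proton titration, Karl Fischer), non-mutagenic in five Salmonella typhimurium strains with and without microsomal activation, and non-toxic in a single-oral-dose mouse test. Perceived intensity (Ip) was read from time–intensity curves at 4- or 6-s intervals and averaged. Outliers at the 95% level were rejected by t-value. Values reported as mean (2Sm).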

Homo sapiens [6] = species on record: Homo sapiens; test: Bitter character at a concentration of 252 ppm (mean value); type: functional
How it was run: (§5)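 Trained human panel tasted aqueous solutions. Each judge reported whether there was an aftertaste and its character (sweet, bitter or bitter-sweet). The value is the percentage of judgments reporting a bitter aftertaste.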

Homo sapiens [7] = species on record: Homo sapiens; test: Number of taste judgments per compound; type: functional
Homo sapiens [8] = species on record: Homo sapiens; test: Sweet / Bitter character at a concentration of 252 ppm (mean value); 6/94; type: functional
Homo sapiens [9] = species on record: Homo sapiens; test: Intensity calculated on a molar basis relative to a 0.25 M sucrose solution at a concentration of 252 ppm (mean value); type: functional
How it was run: (§6)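 Trained human judges tasted aqueous solutions of the test compound; compounds were first required to be ≥95 weight percent pure and free of mutagenicity (five Salmonella typhimurium strains, ± microsomal activation) and of single oral dose mouse toxicity. Molar intensity I_m = perceived intensity × (0.25 M sucrose / compound molar concentration). The mean is reported with 2S_m limits; outliers were rejected at 95% confidence by t-value.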

Homo sapiens [10] = species on record: Homo sapiens; test: Salty character at a concentration of 252 ppm (mean value); type: functional; how it was run: as §1
Homo sapiens [11] = species on record: Homo sapiens; test: Other taste character at a concentration of 252 ppm (mean value); type: functional; how it was run: as §1
Homo sapiens [12] = species on record: Homo sapiens; test: Experimentally determined perceived intensity of compound at a concentration of 2000 ppm (mean value); type: functional; how it was run: as §4
Homo sapiens [13] = species on record: Homo sapiens; test: Percentage of judgments reporting an aftertaste at a concentration of 2000 ppm and character thereof; type: functional; how it was run: as §2
Homo sapiens [14] = species on record: Homo sapiens; test: Sweet character at a concentration of 90 ppm (mean value); type: functional
Homo sapiens [15] = species on record: Homo sapiens; test: Experimentally determined perceived intensity of compound at a concentration of 90 ppm (mean value); type: functional; how it was run: as §4
Homo sapiens [16] = species on record: Homo sapiens; test: Intensity calculated on a weight basis relative to an 85500 ppm sucrose solution at a concentration of 90 ppm (mean value); type: functional; how it was run: as §3
Homo sapiens [17] = species on record: Homo sapiens; test: Bitter character at a concentration of 90 ppm (mean value); type: functional; how it was run: as §5
Homo sapiens [18] = species on record: Homo sapiens; test: Intensity calculated on a molar basis relative to a 0.25 M sucrose solution at a concentration of 90 ppm (mean value); type: functional; how it was run: as §6
Homo sapiens [19] = species on record: Homo sapiens; test: Sour character at a concentration of 90 ppm (mean value); type: functional
Homo sapiens [20] = species on record: Homo sapiens; test: Salty character at a concentration of 90 ppm (mean value); type: functional
Homo sapiens [21] = species on record: Homo sapiens; test: Other taste character at a concentration of 90 ppm (mean value); type: functional; how it was run: as §1
Homo sapiens [22] = species on record: Homo sapiens; test: Percentage of judgments reporting an aftertaste at a concentration of 90 ppm and character thereof; type: functional
Homo sapiens [23] = species on record: Homo sapiens; test: Sweet / Bitter character at a concentration of 90 ppm (mean value); 91/9
Homo sapiens [24] = species on record: Homo sapiens; test: Intensity calculated on a weight basis relative to an 85500 ppm sucrose solution at a concentration of 1090 ppm (mean value); type: functional; how it was run: as §3
Homo sapiens [25] = species on record: Homo sapiens; test: Bitter character at a concentration of 1090 ppm (mean value); type: functional; how it was run: as §5
Homo sapiens [26] = species on record: Homo sapiens; test: Other taste character at a concentration of 1090 ppm (mean value); type: functional
How it was run: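 Trained human panel tasted aqueous solutions of each compound. Aftertaste is scored as the percentage of judgments reporting one, with its character coded sweet (s), bitter (b) or bitter-sweet (bs).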

Homo sapiens [27] = species on record: Homo sapiens; test: Experimentally determined perceived intensity of compound at a concentration of 1090 ppm (mean value); type: functional; how it was run: as §4
Homo sapiens [28] = species on record: Homo sapiens; test: Percentage of judgments reporting an aftertaste at a concentration of 1090 ppm; type: functional; how it was run: as §2
Homo sapiens [29] = species on record: Homo sapiens; test: Sweet character at a concentration of 1090 ppm (mean value); type: functional
Homo sapiens [30] = species on record: Homo sapiens; test: Intensity calculated on a molar basis relative to a 0.25 M sucrose solution at a concentration of 1090 ppm (mean value); type: functional; how it was run: as §6
Homo sapiens [31] = species on record: Homo sapiens; test: Salty character at a concentration of 1090 ppm (mean value); type: functional
Homo sapiens [32] = species on record: Homo sapiens; test: Sour character at a concentration of 1090 ppm (mean value); type: functional
Homo sapiens [33] = species on record: Homo sapiens; test: Sweet / Bitter character at a concentration of 1090 ppm (mean value); type: functional
Homo sapiens [34] = species on record: Homo sapiens; test: Experimentally determined perceived intensity of compound at a concentration of 690 ppm (mean value); type: functional; how it was run: as §4
Homo sapiens [35] = species on record: Homo sapiens; test: Sour character at a concentration of 250 ppm (mean value); type: functional; how it was run: as §1
Homo sapiens [36] = species on record: Homo sapiens; test: Intensity calculated on a weight basis relative to an 85500 ppm sucrose solution at a concentration of 250 ppm (mean value); type: functional; how it was run: as §3
Homo sapiens [37] = species on record: Homo sapiens; test: Bitter character at a concentration of 250 ppm (mean value); type: functional; how it was run: as §5
Homo sapiens [38] = species on record: Homo sapiens; test: Experimentally determined perceived intensity of compound at a concentration of 250 ppm (mean value); type: functional; how it was run: as §4
Homo sapiens [39] = species on record: Homo sapiens; test: Sweet / Bitter character at a concentration of 250 ppm (mean value); 69/31; type: functional
Homo sapiens [40] = species on record: Homo sapiens; test: Sweet character at a concentration of 250 ppm (mean value); type: functional; how it was run: as §1
Homo sapiens [41] = species on record: Homo sapiens; test: Intensity calculated on a molar basis relative to a 0.25 M sucrose solution at a concentration of 250 ppm (mean value); type: functional; how it was run: as §6
Homo sapiens [42] = species on record: Homo sapiens; test: Salty character at a concentration of 250 ppm (mean value); type: functional; how it was run: as §1
Homo sapiens [43] = species on record: Homo sapiens; test: Other taste character at a concentration of 250 ppm (mean value); type: functional; how it was run: as §1
Homo sapiens [44] = species on record: Homo sapiens; test: Percentage of judgments reporting an aftertaste at a concentration of 250 ppm and character thereof; type: functional; how it was run: as §2

COc1ccc(CCC(=O)c2c(O)cc(OCC(=O)[O-])cc2O)cc1N.[Na+]
Taste character (Homo sapiens [1]): 5
Taste character (Homo sapiens [2]): 0
Judgments (Homo sapiens [3]): 58
IW (Homo sapiens [4]): 200
IP (Homo sapiens [5]): 0.08
Taste character (Homo sapiens [6]): 79
Judgments (Homo sapiens [7]): 12
Taste character (Homo sapiens [8]): 6
IM (Homo sapiens [9]): 230
Taste character (Homo sapiens [10]): 1
Taste character (Homo sapiens [11]): 15

COc1ccc(CCC(=N)c2c(O)cc(OCC(=O)[O-])cc2O)cc1O.[Na+]
IP (Homo sapiens [12]): 0
Judgments (Homo sapiens [7]): 1
Judgments (Homo sapiens [13]): 0

COc1ccc(CCC(=O)c2c(O)cc(O)cc2O)cc1O
Taste character (Homo sapiens [14]): 83
IP (Homo sapiens [15]): 0.89
IW (Homo sapiens [16]): 850
Taste character (Homo sapiens [17]): 8
IM (Homo sapiens [18]): 750
Taste character (Homo sapiens [19]): 0
Judgments (Homo sapiens [7]): 10
Taste character (Homo sapiens [20]): 5
Taste character (Homo sapiens [21]): 4
Judgments (Homo sapiens [22]): 70
Taste character (Homo sapiens [23]): 91

COc1ccc(C2CC(=O)c3c(O)cc(OCCCS(=O)(=O)[O-])cc3O2)cc1O.[K+] (stereo unspecified)
IW (Homo sapiens [24]): 40
Taste character (Homo sapiens [25]): 25
Taste character (Homo sapiens [26]): 0
IP (Homo sapiens [27]): 0.5
Judgments (Homo sapiens [7]): 1
Judgments (Homo sapiens [28]): 0
Taste character (Homo sapiens [29]): 75
IM (Homo sapiens [30]): 50
Taste character (Homo sapiens [31]): 0
Taste character (Homo sapiens [32]): 0
Taste character (Homo sapiens [33]): 75

COc1ccc(/C=C/C(=O)c2c(O)cc(OCC(=O)[O-])cc2O)cc1O.[Na+]
IP (Homo sapiens [34]): 0
Judgments (Homo sapiens [7]): 1

COc1ccc(/C=C/C(=O)c2ccc(OCC(=O)[O-])cc2O)cc1O.[Na+]
IP (Homo sapiens [12]): 0
Judgments (Homo sapiens [7]): 1

COc1ccc(CCC(=O)c2c(O)cc(OC(CCCO)C(=O)[O-])cc2O)cc1O.[Na+] (stereo unspecified)
Taste character (Homo sapiens [35]): 0
IW (Homo sapiens [36]): 34
Taste character (Homo sapiens [37]): 31
IP (Homo sapiens [38]): 0.1
Judgments (Homo sapiens [7]): 4
Taste character (Homo sapiens [39]): 69
Taste character (Homo sapiens [40]): 69
IM (Homo sapiens [41]): 43
Taste character (Homo sapiens [42]): 0
Taste character (Homo sapiens [43]): 0
Judgments (Homo sapiens [44]): 0

— ChEMBL document CHEMBL1121813, “Dihydrochalcone sweeteners. A study of the atypical temporal phenomena” (1981)
